From ChEMBL document CHEMBL4368913, “Design, Synthesis, and Biological Evaluation of 6-Substituted Thieno[3,2- d]pyrimidine Analogues as Dual Epidermal Growth Factor Receptor Kinase and Microtubule Inhibitors” (J Med Chem, 2019)
Activity calls are given as the source filed them. The calls are words filed in the database; no cut-off is given here.

What was measured:
HeLa [1] = assay: Antiproliferative activity against human HeLa cells after 72 hrs by MTT assay; assay type: functional, cell-based
Jurkat [2] = assay: Antiproliferative activity against human Jurkat cells after 72 hrs by MTT assay; assay type: functional, cell-based
Outline: (§1)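 Cells in medium with 10% FBS, seeded at 8×10^3 per well, 18 h at 37 °C, 5% CO2, then graded compound concentrations (DMSO ≤0.25%) for 72 h. Viability by MTT. […] Mean ± SE of dose-response curves from at least three independent experiments.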

A549 = assay: Antiproliferative activity against human A549 cells after 72 hrs by MTT assay; assay type: functional, cell-based; conditions: A549, 72 h
HT-29 = assay: Antiproliferative activity against human HT-29 cells after 72 hrs by MTT assay; assay type: functional, cell-based; conditions: HT-29, 72 h
RS4-11 = assay: Antiproliferative activity against human RS4:11 cells after 72 hrs by MTT assay; assay type: functional, cell-based; conditions: RS4-11, 72 h; outline: as §1
[3] = target: T1, Vascular endothelial growth factor receptor 2 (Homo sapiens, UniProt P35968); assay: Inhibition of VEGFR2 (unknown origin)
T1 sequence (P35968 whole entry): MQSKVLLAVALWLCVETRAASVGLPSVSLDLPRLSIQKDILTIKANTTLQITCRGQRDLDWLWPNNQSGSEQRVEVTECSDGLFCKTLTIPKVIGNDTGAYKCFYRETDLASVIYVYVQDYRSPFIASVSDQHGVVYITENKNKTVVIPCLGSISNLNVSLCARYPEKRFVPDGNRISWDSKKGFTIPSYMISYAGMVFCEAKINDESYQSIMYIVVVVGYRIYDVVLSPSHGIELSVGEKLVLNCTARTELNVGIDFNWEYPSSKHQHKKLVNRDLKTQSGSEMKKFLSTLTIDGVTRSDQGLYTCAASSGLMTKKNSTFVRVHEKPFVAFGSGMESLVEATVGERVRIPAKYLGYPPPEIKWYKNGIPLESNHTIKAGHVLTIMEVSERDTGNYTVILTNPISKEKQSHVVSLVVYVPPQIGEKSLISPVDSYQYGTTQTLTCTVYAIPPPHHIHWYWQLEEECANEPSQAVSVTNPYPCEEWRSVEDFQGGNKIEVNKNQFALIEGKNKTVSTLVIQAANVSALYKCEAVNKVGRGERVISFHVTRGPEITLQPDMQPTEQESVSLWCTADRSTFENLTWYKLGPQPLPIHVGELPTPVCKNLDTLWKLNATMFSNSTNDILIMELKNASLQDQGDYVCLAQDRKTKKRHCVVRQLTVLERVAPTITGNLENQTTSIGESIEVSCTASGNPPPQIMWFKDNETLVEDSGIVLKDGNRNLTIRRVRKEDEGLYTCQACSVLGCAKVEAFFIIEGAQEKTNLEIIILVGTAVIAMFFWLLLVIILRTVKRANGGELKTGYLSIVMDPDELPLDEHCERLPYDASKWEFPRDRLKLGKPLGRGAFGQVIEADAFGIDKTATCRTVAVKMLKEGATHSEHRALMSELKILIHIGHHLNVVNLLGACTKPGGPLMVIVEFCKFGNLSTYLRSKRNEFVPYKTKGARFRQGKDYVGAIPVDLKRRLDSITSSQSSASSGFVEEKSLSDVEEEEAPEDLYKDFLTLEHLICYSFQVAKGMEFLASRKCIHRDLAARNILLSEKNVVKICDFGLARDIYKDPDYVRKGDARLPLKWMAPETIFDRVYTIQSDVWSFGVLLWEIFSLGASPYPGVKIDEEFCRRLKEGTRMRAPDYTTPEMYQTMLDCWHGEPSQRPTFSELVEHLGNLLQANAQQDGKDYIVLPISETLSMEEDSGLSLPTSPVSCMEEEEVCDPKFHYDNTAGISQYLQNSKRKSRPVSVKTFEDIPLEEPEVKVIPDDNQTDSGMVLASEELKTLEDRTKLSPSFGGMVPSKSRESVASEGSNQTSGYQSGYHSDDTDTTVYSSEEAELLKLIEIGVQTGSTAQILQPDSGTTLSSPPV

B16 [4] = assay: Antitumor activity against mouse B16 cells allografted in C57BL/6 mouse assessed as reduction in tumor burden at 30 mg/kg, ip dosing starting on day 9 post tumor injection administered […] on day 9,11, 13 and 15 relative to control; assay type: functional; set-up: scale not given: the % may be the effect or the level left
Outline: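 Male C57BL/6 mice, six weeks old, given 2.5×10^5 BL6-B16 murine melanoma cells subcutaneously in the dorsolateral flank in PBS. Once tumours were palpable, compound in 50 µL DMSO was given intraperitoneally every other day from day 9 (days 9, 11, 13, 15); controls received vehicle. Tumour volume compared with control; 5 animals per group; mean ± SEM.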

HeLa [5] = assay: Induction of cell cycle arrest in human HeLa cells assessed as arrest in mitotic phase at 100 nM after 24 hrs by p-histone H3 antibody staining based flow cytometry (reference value: 1.32%); assay type: functional
HUVEC [6] = assay: Antivascular activity in HUVEC assessed as effect on master junction at 10 to 100 nM after 1 hr by matrigel assay; assay type: functional, cell-based; conditions: Homo sapiens
Outline: (§2)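 HUVECs (primary cord-derived, passages 1-6), 6×10^4 cells per well on Matrigel, left 6 h to form capillary tubes. Compound at 10 or 100 nM then added for 1 h. Five fields per well photographed at 10x, and network dimensional/topological parameters quantified. Mean ± S.E.M. of three independent experiments.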

HUVEC [7] = assay: Antivascular activity in HUVEC assessed as effect on number of meshes at 10 to 100 nM after 1 hr by matrigel assay; assay type: functional, cell-based; conditions: Homo sapiens; outline: as §2
HeLa [8] = assay: Induction of cell cycle arrest in human HeLa cells assessed as arrest in mitotic phase at 50 nM after 24 hrs by p-histone H3 antibody staining based flow cytometry (reference value: 1.32%); assay type: functional
Tubulin (Bos taurus) = Tubulin (Bos taurus) (UniProt Q6B856+Q862L2+Q862F3); assay: Inhibition of [3H]-colchicine binding to bovine brain tubulin at 1 to 5 uM after 20 mins relative to control
Outline: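 Colchicine-binding inhibition in mixtures of 1 μM tubulin, 5 μM [3H]colchicine and test compound at 1 or 5 μM.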

Jurkat [9] = assay: Induction of cell cycle arrest in human Jurkat cells assessed as accumulation at G2/M phase at 25 nM after 24 hrs by propidium iodide-stained flow cytometry; assay type: functional, cell-based
Outline: (§3)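 5×10^5 HeLa or Jurkat cells exposed 24 h, then collected, fixed in ice-cold 70% ethanol, treated with lysis buffer containing RNase A and 0.1% Triton X-100, and stained with PI. DNA content by flow cytometry. Mean ± SEM, three independent experiments.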

HeLa [10] = assay: Induction of apoptosis in human HeLa cells at 50 nM after 24 to 48 hrs by Annexin V/propidium iodide-double staining-based flow cytometry; assay type: functional, cell-based; conditions: TDE = time-dependent effect
Outline: (§4)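 HeLa or Jurkat cells exposed 24 or 48 h, then double-labelled with annexin-V-FITC and PI and analysed by flow cytometry for phosphatidylserine exposure.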

HUVEC [11] = assay: Antivascular activity in HUVEC assessed as effect on total branching length at 10 to 100 nM after 1 hr by matrigel assay; assay type: functional, cell-based; conditions: Homo sapiens; outline: as §2
[12] = target: T2, Epidermal growth factor receptor (Homo sapiens, UniProt P00533); assay: Inhibition of EGF-induced EGFR phosphorylation at Y1068 in human HeLa cells at 1 uM pretreated for 6 hrs followed by EGF cells and measured after 15 mins by Western blot analysis; assay type: cell-based
T2 sequence (P00533 whole entry): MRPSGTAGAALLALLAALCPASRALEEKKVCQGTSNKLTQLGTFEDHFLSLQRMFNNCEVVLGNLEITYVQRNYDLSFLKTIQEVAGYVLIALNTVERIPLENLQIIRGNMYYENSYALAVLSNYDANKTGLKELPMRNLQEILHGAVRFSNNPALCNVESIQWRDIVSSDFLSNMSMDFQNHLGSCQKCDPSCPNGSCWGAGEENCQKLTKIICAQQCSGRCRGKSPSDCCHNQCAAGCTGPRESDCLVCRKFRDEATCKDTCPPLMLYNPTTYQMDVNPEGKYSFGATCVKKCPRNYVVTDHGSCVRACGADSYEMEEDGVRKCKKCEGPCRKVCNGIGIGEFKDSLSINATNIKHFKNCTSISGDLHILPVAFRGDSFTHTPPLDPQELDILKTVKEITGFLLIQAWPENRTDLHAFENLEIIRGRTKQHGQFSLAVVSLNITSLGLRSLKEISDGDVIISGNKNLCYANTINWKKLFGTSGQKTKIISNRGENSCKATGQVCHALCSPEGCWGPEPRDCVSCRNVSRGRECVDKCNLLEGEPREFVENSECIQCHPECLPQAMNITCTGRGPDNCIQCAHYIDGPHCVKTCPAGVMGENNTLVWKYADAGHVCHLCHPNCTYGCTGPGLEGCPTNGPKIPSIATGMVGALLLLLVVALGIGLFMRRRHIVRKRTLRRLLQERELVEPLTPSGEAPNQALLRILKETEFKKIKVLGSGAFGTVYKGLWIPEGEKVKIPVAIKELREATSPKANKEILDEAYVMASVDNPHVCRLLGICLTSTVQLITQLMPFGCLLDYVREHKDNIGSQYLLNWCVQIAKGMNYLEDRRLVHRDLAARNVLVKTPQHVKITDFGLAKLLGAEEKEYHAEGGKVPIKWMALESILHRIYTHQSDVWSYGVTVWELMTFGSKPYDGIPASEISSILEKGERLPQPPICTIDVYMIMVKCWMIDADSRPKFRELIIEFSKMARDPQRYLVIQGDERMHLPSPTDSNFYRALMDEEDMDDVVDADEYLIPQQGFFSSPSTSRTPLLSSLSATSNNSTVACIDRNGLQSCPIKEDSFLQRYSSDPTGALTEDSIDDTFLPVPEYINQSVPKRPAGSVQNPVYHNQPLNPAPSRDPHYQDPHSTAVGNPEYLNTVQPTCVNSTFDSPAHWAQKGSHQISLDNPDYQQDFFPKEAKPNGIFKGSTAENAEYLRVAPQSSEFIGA
Outline: (§5)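 HeLa cells treated 6 h with compound (10-1000 nM) or erlotinib, then stimulated with EGF for 15 min. EGF level is given as 50 ng/mL in the methods and 30 ng/mL in the figure legend. Lysates immunoblotted for total EGFR and phospho-Y1068, with β-actin as loading control.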

HUVEC [13] = assay: Antivascular activity in HUVEC assessed as effect on segment length at 10 to 100 nM after 1 hr by matrigel assay; assay type: functional, cell-based; conditions: Homo sapiens; outline: as §2
[14] = target: T2, Epidermal growth factor receptor; assay: Inhibition of EGF-induced EGFR phosphorylation at Y1068 in human HeLa cells pretreated for 6 hrs followed by EGF cells and measured after 15 mins by Western blot analysis; assay type: cell-based; outline: as §5
[15] = Cytotoxicity against HUVEC assessed as inhibition of cell growth; assay type: cell-based; conditions: human, HUVEC cells
[16] = target: T2, Epidermal growth factor receptor; assay: Inhibition of wild type EGFR (unknown origin) by bioluminescent ADP-glo kinase assay
HUVEC [17] = assay: Antivascular activity in HUVEC assessed as effect on mesh area at 10 to 100 nM after 1 hr by matrigel assay; assay type: functional, cell-based; conditions: Homo sapiens; outline: as §2
HUVEC [18] = assay: Antivascular activity in HUVEC assessed as effect on nodes at 10 to 100 nM after 1 hr by matrigel assay; assay type: functional, cell-based; conditions: Homo sapiens; outline: as §2
HeLa [19] = assay: Induction of cell cycle arrest in human HeLa cells assessed as accumulation at G2/M phase at 25 nM after 24 hrs by propidium iodide-stained flow cytometry; assay type: functional, cell-based; outline: as §3
HeLa [20] = assay: Induction of apoptosis in human HeLa cells assessed as decrease in bcl2 expression at 50 to 100 nM after 24 to 48 hrs by Western blot analysis; assay type: functional, cell-based
Outline: (§6)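 HeLa cells incubated with compound at indicated concentrations and times, then washed in ice-cold PBS and lysed 30 min on ice. 10 µg protein per lane run on SDS-PAGE, transferred to PVDF and blocked overnight at 4 °C in 5% BSA. Probed 2 h at room temperature for PARP, Mcl-1 or Bcl-2, detected by ECL, and reprobed for β-actin as loading control.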

[21] = Toxicity in C57BL/6 mouse allografted with mouse B16 cells assessed as body weight loss at 3 to 7.5 mg/kg, ip dosing starting on day 9 post tumor injection administered […] on day 9,11, 13 and 15; assay type: organism-based; conditions: in vivo
Outline: (§7)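 Six-week-old male C57BL/6 mice injected subcutaneously in the dorsolateral flank with 2.5×10^5 BL6-B16 melanoma cells in PBS. Once tumors were palpable, ip dosing every other day on days 9, 11, 13 and 15 at 3 or 7.5 mg/kg in 50 µL DMSO. Vehicle controls; CA-4P 30 mg/kg reference. Tumor volume and body weight tracked; 5 mice/group, mean ± SEM.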

B16 [22] = assay: Antitumor activity against mouse B16 cells allografted in C57BL/6 mouse assessed as reduction in tumor burden at 3 mg/kg, ip dosing starting on day 9 post tumor injection administered […] on day 9,11, 13 and 15 relative to control; assay type: functional; set-up: scale not given: the % may be the effect or the level left; outline: as §7
Tubulin = Tubulin (Bos taurus, UniProt Q6B856+Q862L2+Q862F3); assay: Inhibition of bovine brain tubulin polymerization after 20 mins
Outline: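 Bovine brain tubulin (10 μM) preincubated with varying compound concentrations in 0.8 M monosodium glutamate, pH 6.6, at 30 °C, then chilled to 0 °C. 0.4 mM GTP added, mixtures warmed to 30 °C, assembly followed by turbidity at 350 nm.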

B16 [23] = assay: Antitumor activity against mouse B16 cells allografted in C57BL/6 mouse assessed as reduction in tumor burden at 7.5 mg/kg, ip dosing starting on day 9 post tumor injection administered […] on day 9,11, 13 and 15 relative to control; assay type: functional; set-up: scale not given: the % may be the effect or the level left; outline: as §7
HeLa [24] = assay: Induction of apoptosis in human HeLa cells assessed as decrease in […] expression at 50 to 100 nM after 24 to 48 hrs by Western blot analysis; assay type: functional, cell-based; outline: as §6
Jurkat [25] = assay: Induction of apoptosis in human Jurkat cells at 50 nM after 24 to 48 hrs by Annexin V/propidium iodide-double staining-based flow cytometry; assay type: functional, cell-based; conditions: TDE = time-dependent effect; outline: as §4
[26] = target: T1, Vascular endothelial growth factor receptor 2; assay: Inhibition of wild type VEGFR2 (unknown origin) by bioluminescent ADP-glo kinase assay
HeLa [27] = assay: Induction of ROS generation in human HeLa cells at 50 nM after 12 hrs by 2,7-dichlorodihydrofluorescein diacetate-staining based flow cytometry; assay type: functional, cell-based
Outline: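 HeLa cells exposed 3, 6, 12 or 24 h to 50, 100 or 250 nM, then stained with JC-1 for mitochondrial potential or H2-DCFDA for ROS. Analysed by flow cytometry.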

B16 [28] = assay: Antiproliferative activity against mouse B16 cells after 72 hrs by MTT assay; assay type: functional, cell-based; conditions: B16, 72 h

For `COc1cc(Nc2ncnc3cc(-c4ccc(F)cc4)sc23)cc(OC)c1OC`, the IC50 (HeLa [1]) was 0.45 µM, the IC50 (Jurkat [2]) was 0.26 µM and the IC50 (A549) was 13.5 µM. The IC50 (HT-29) was 1.9 µM and the IC50 (RS4-11) was 1.9 µM.
In the case of `Cc1cc2cc(Nc3ncnc4cc(-c5ccccc5)sc34)ccc2[nH]1`, the IC50 [3] is reported as 0.14 µM.
For `COc1cccc(-c2cc3ncnc(Nc4cc(OC)c(OC)c(OC)c4)c3s2)c1`, the IC50 (HeLa [1]) was 3.2 µM, the IC50 (Jurkat [2]) was 3 µM and the IC50 (A549) was 8.8 µM. For the same compound, the IC50 (HT-29) was 3.3 µM and the IC50 (RS4-11) was 5.4 µM.
`COc1ccc(/C=C\c2cc(OC)c(OC)c(OC)c2)cc1OP(=O)([O-])[O-].[Na+].[Na+]` [FOSBRETABULIN DISODIUM] gave an Activity (B16 [4]) of 34.9%.
For `COc1cc(Nc2ncnc3cc(-c4ccc(C)cc4)sc23)cc(OC)c1OC`, the IC50 (HeLa [1]) was 0.001 µM, the Activity (HeLa [5]) was 49.4 - 50% and the Activity (HUVEC [6]) was “Active”. For the same compound, the IC50 (Jurkat [2]) was 0.001 µM, the Activity (HUVEC [7]) was “Active” and the Activity (HeLa [8]) was 36.8 - 38%. The inhibition (Tubulin (Bos taurus)) was 76%, the Activity (Jurkat [9]) was “Active” and the Activity (HeLa [10]) was “Tde”. For the same compound, the Activity (HUVEC [11]) was “Active”, the inhibition [12] was “Active” and the Activity (HUVEC [13]) was “Active”. For the same compound, the IC50 (A549) was 0.019 µM, the inhibition [14] was “Dose-dependent effect” and the GI50 [15] was 0.056 µM. For the same compound, the IC50 [16] was 0.03 µM, the Activity (HUVEC [17]) was “Active” and the Activity (HUVEC [18]) was “Active”. The Activity (HeLa [19]) was “Active”, the Activity (HeLa [20]) was “Active” and the IC50 (HT-29) was 0.02 µM. For the same compound, the Activity [21] was “Non-Toxic”, the Activity (B16 [22]) was 28% and the IC50 (RS4-11) was 0.002 µM. For the same compound, the IC50 (Tubulin) was 0.71 µM, the Activity (B16 [23]) was 52.5% and the Activity (HeLa [24]) was “Active”. For the same compound, the Activity (Jurkat [25]) was “Tde”, the IC50 [26] was over 1 µM and the Activity (HeLa [27]) was “Active”. The IC50 (B16 [28]) was 0.0234 µM.
Work on `COc1cc(Nc2ncnc3cc(-c4ccc(Br)cc4)sc23)cc(OC)c1OC` yielded an IC50 (HeLa [1]) of 0.22 µM, an IC50 (Jurkat [2]) of 0.03 µM and an inhibition (Tubulin (Bos taurus)) of 35%. It also gave an IC50 (A549) of 0.53 µM, an IC50 [16] of 0.326 µM and an IC50 (HT-29) of 0.15 µM. The IC50 (RS4-11) was 0.19 µM and the IC50 (Tubulin) was 2.5 µM.
In the case of `COc1cc(Nc2ncnc3cc(-c4ccc(Cl)cc4)sc23)cc(OC)c1OC`, the IC50 (HeLa [1]) is reported as 0.09 µM, the IC50 (Jurkat [2]) is reported as 0.003 µM and the inhibition (Tubulin (Bos taurus)) is reported as 36%. The IC50 (A549) was 0.6 µM, the IC50 [16] was 0.273 µM and the IC50 (HT-29) was 0.087 µM. It also gave an IC50 (RS4-11) of 0.005 µM and an IC50 (Tubulin) of 3.3 µM.
